Data as given in ChEMBL document CHEMBL4699574, “Discovery of Ketone-Based Covalent Inhibitors of Coronavirus 3CL Proteases for the Potential Therapeutic Treatment of COVID-19” (J Med Chem, 2020).
In brackets after ≈: the same amount, converted by molar mass. Activity calls are given as the source filed them. The calls are words filed in the database; no cut-off is given here.

Experiments:
[1] = Inhibition of human chymotrypsin
[2] = Volume of distribution at steady state in dog at 2 mg/kg, iv; type: ADME, organism-based, Canis lupus familiaris; conditions: in vivo, read-out: Vdss
[3] = Clearance in dog at 2 mg/kg, iv; conditions: in vivo
[4] = system: Human immunodeficiency virus 1; assay: Antiviral activity against HIV-1-RF infected in human H9 cells assessed as reduction in virus-induced cytopathogenicity incubated for 7 days by XTT dye based analysis; type: functional, organism-based; conditions: Human immunodeficiency virus 1, RF, H9, 168 h
[5] = Inhibition of SARS-CoV-2 3CL protease using DABCYLKTSAVLQ-SGFRKME-EDANS as peptide substrate in presence of PF-00835231 inhibitor incubated for 60 mins by FRET assay; set-up: species or system Severe acute respiratory syndrome coronavirus 2
[6] = target: Human immunodeficiency virus type 1 protease (Human immunodeficiency virus 1, UniProt Q72874); assay: Inhibition of HIV1 protease
[7] = target: T1, Caspase-2 (Homo sapiens, UniProt P42575); assay: Inhibition of human Caspase 2 at 10 uM relative to control
[8] = Cytotoxicity against human HuH-7 cells assessed as reduction in cell viability; type: cell-based
[9] = target: T2, Cathepsin D (Homo sapiens, UniProt P07339); assay: Inhibition of human cathepsin D at 10 uM relative to control
[10] = system: SARS-CoV; assay: Antiviral activity against SARS COV-1 infected in monkey Vero 76 cells assessed as reduction in virus-induced cytopathic effect measured after 66 hrs in presence of p-glycoprotein inhibitor CP100356 by neutral red method or cell titer glo-based luminescence assay; type: functional, organism-based; conditions: Severe acute respiratory syndrome-related coronavirus, Vero 76, 66 h
Summary of the method: (§1)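 P-glycoprotein transport inhibitor CP-100356 co-dosed at a fixed 0.5 µM throughout a full dose-response of the test inhibitor in the antiviral cytopathic assay.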

[11] = system: Human betaherpesvirus 5; assay: Antiviral activity against Human cytomegalovirus AD169 infected in human MRC5 cells assessed as reduction in viral replication measured after 5 days by ELISA; type: functional, cell-based; conditions: Human betaherpesvirus 5, AD169, MRC5, 120 h
[12] = Aqueous solubility of compound in 2.5% w/v SBECD, pH 7.4 5 mM phosphate buffer, made isotonic with 4.25% dextrose formulation; type: physicochemical; conditions: 2.5% w/v SBECD in phosphate buffer, dose 4.6 mg/ml
[13] = Cytotoxicity against human MRC5 cells assessed as reduction in cell viability incubated for 4 days by XTT dye based assay; conditions: time 4 day
[14] = AUC in dog at 2 mg/kg, iv; type: ADME, organism-based, Canis lupus familiaris; set-up: dose 2 mg/kg; conditions: in vivo
[15] = Inhibition of Human coronavirus 229E protease
[16] = system: rhinovirus A16; assay: Antiviral activity against Human rhinovirus 16 infected in human H1-HeLa cells assessed as reduction in virus-induced cytopathogenicity incubated for 2 to 5 days by XTT dye based analysis; type: functional, organism-based; conditions: Rhinovirus A
[17] = Volume of distribution at steady state in rat at 2 mg/kg, iv; type: ADME, organism-based; conditions: in vivo
[18] = system: Hepacivirus hominis; assay: Inhibition of HCV protease at 10 uM relative to control
[19] = AUC in rat at 2 mg/kg, iv; type: ADME, organism-based; set-up: dose 2 mg/kg; conditions: in vivo
[20] = target: T2, Cathepsin D; assay: Inhibition of human cathepsin D
[21] = Cytotoxicity against human H1-HeLa cells assessed as reduction in cell viability measured after 2 to 5 days by XTT assay; type: cell-based; conditions: time 2-5 day
[22] = Half-life in rat at 2 mg/kg, iv; type: ADME, organism-based; conditions: in vivo
[23] = system: Human coronavirus 229E; assay: microbe, parasite or virus in culture; conditions: MRC5, 96 h
[24] = Inhibition of HCV protease; set-up: species or system Hepacivirus hominis
[25] = Half life in dog at 2 mg/kg, iv; type: ADME, organism-based, Canis lupus familiaris; conditions: in vivo
[26] = target: Prothrombin (Homo sapiens, UniProt P00734); assay: Inhibition of human thrombin
[27] = Inhibition of HRV protease; set-up: species or system Human rhinovirus sp.
[28] = target: T3, Cathepsin B (Homo sapiens, UniProt P07858); assay: Inhibition of human cathepsin B at 10 uM relative to control
[29] = system: rhinovirus B14; assay: Antiviral activity against Human rhinovirus 14 infected in human H1-HeLa cells assessed as reduction in virus-induced cytopathogenicity incubated for 2 to 5 days by XTT dye based analysis; type: functional, organism-based; conditions: Rhinovirus B
[30] = target: Human immunodeficiency virus type 1 protease (Human immunodeficiency virus 1) (UniProt Q72874); assay: Inhibition of HIV1 protease at 10 uM relative to control
[31] = system: Hepatitis C virus; assay: Antiviral activity against Hepatitis C virus replicon infected in human Huh-7 cells assessed as reduction in viral RNA synthesis measured after 24 to 72 hrs by Trizol reagent based RT-PCR analysis; type: functional, organism-based, Hepacivirus hominis
[32] = Half-life in monkey at 4 mg/kg, iv; type: ADME, organism-based, Macaca mulatta; conditions: rhesus monkey, in vivo
[33] = Aqueous solubility of compound in 2.5% w/v HPCD formulation; type: physicochemical; conditions: 2.5% w/v HPCD in water
[34] = AUC in monkey at 4 mg/kg, iv; type: ADME, organism-based, Macaca mulatta; set-up: dose 4 mg/kg; conditions: rhesus monkey, in vivo
[35] = target: Neutrophil elastase (Homo sapiens, UniProt P08246); assay: Inhibition of human leukocyte elastase
[36] = target: leukocyte (neutrophil) elastase (Homo sapiens, UniProt P08246); assay: Inhibition of human leukocyte elastase at 10 uM relative to control
[37] = target: T3, Cathepsin B; assay: Inhibition of human cathepsin B
[38] = system: pepsin; assay: Inhibition of human pepsin at 10 uM relative to control
[39] = Aqueous solubility of compound in 2.5% w/v SBECD, pH 7.4 5 mM citrate buffer, made isotonic with 4.25% dextrose formulation; type: physicochemical; conditions: 2.5% w/v SBECD in citrate buffer
[40] = target: thrombin (Homo sapiens, UniProt P00734); assay: Inhibition of human thrombin at 10 uM relative to control
[41] = Cytotoxicity against human MRC5 cells assessed as reduction in cell viability after 1 to 5 days by XTT dye based assay; conditions: time 1-5 day
[42] = Metabolic stability in human liver microsomes assessed as half life; type: ADME, Microsome
[43] = Reversible inhibition of SARS coronavirus Urbani 3CL protease(9985 to 10902) using TAMRA-SITSAVLQSGFRKMK(DABCYL)-OH as substrate measured for 10 mins by FRET assay
Summary of the method: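 SARS CoV-1 3CLpro FRET assay; each value calculated from at least eight data points, with at least two independent determinations.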

[44] = Cytotoxicity against African green monkey Vero 76 cells measured after 66 hrs by neutral red method or cell titer glo-based luminescence assay; conditions: chlorocebus sabaeus
[45] = system: chymotrypsin; assay: Inhibition of human chymotrypsin at 10 uM relative to control
[46] = target: T1, Caspase-2; assay: Inhibition of human Caspase 2
[47] = system: Human coronavirus 229E; assay: Antiviral activity against Human coronavirus 229E infected in human MRC5 cells assessed as reduction in virus-induced cytopathogenicity incubated for 4 days in presence of p-glycoprotein inhibitor CP100356 by XTT dye based assay; type: functional, organism-based; conditions: time 4.0 day; summary of the method: as §1
[48] = Inhibition of human pepsin
[49] = Permeability of compound in human Caco-2 cells; type: ADME, cell-based
[50] = Cytotoxicity against human H9 cells assessed as reduction in cell viability incubated for 7 days by XTT dye based analysis; conditions: time 7 day
[51] = Volume of distribution at steady state in monkey at 4 mg/kg, iv; type: ADME, organism-based, Macaca mulatta; conditions: rhesus monkey, in vivo

T2 sequence (P07339 65-162 limits assumed): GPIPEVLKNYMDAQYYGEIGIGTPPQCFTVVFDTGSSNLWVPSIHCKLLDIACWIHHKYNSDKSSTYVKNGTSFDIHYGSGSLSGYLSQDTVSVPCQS
T2 sequence (P07339 169-412 limits assumed): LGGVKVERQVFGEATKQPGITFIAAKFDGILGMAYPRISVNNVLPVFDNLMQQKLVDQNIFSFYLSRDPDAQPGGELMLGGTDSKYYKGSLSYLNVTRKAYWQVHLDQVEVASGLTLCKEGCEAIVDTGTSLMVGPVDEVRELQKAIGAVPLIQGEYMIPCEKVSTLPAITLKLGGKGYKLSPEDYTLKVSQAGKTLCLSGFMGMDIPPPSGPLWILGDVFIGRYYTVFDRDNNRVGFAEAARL
T1 sequence (P42575 170-325 limits assumed): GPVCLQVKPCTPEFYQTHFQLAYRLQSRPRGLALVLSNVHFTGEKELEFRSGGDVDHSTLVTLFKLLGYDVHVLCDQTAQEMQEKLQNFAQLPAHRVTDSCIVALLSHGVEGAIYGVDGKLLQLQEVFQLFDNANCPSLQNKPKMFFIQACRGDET
T1 sequence (P42575 334-452 limits assumed): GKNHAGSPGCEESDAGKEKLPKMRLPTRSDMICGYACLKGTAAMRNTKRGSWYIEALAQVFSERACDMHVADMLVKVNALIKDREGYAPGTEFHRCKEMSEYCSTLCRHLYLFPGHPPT
Chain of leukocyte (neutrophil) elastase (P08246 whole entry): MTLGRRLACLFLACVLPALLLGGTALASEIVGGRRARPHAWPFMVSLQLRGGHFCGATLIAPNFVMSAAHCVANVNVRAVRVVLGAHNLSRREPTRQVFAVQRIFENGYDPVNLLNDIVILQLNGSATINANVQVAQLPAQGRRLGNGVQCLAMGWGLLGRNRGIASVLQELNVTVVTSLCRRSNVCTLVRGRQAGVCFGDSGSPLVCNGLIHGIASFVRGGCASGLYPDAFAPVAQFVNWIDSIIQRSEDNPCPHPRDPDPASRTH
Chain of Neutrophil elastase (P08246 whole entry): as above

`COc1cccc2[nH]c(C(=O)N[C@@H](CC(C)C)C(=O)N[C@@H](C[C@@H]3CCNC3=O)C(=O)CO)cc12` [PF-00835231] gave an IC50 [1] of over 10 µM, a Vd [2] of 0.4 L/kg and a clearance [3] of 10.5 mL/min/kg. For the same compound, the EC50 [4] was over 32 µM, the IC50 [5] was 0.27 nM and the IC50 [6] was over 10 µM. The inhibition at 10 µM [7] was -20%, the CC50 [8] was over 320 µM and the inhibition at 10 µM [9] was 3%. The EC50 [10] was 1100 nM, the EC50 [11] was over 100 µM and the solubility [12] was 4600 µg/mL (≈ 9.73 mM). The CC50 at 96 h [13] was over 40 µM, the AUC [14] was 3800 ng·h/mL and the IC50 [15] was 4 nM. For the same compound, the EC50 [16] was over 100 µM, the Vdss [17] was 1.2 L/kg and the inhibition [18] was 16%. For the same compound, the AUC [19] was 1200 ng·h/mL, the IC50 [20] was over 10 µM and the CC50 [21] was over 1.26 mM. The t1/2 [22] was 1 min, the EC50 [23] was 9 nM and the IC50 [24] was over 10 µM. The half-life [25] was 78 min, the IC50 [26] was over 10 µM and the IC50 [27] was 1700 nM. For the same compound, the inhibition at 10 µM [28] was 93%, the EC50 [29] was over 100 µM and the inhibition [30] was 0%. For the same compound, the EC50 [31] was over 320 µM, the t1/2 [32] was 1.6 min and the solubility [33] was 6600 µg/mL (≈ 14 mM). It also gave an AUC [34] of 3800 ng·h/mL, an IC50 [35] of over 10 µM and an inhibition at 10 µM [36] of -31%. The IC50 [37] was 1300 nM, the inhibition at 10 µM [38] was -2% and the solubility [39] was 4600 µg/mL (≈ 9.73 mM). For the same compound, the inhibition at 10 µM [40] was -28%, the CC50 [41] was over 100 µM and the half-life [42] was 107 min. The IC50 [43] was 4 nM, the CC50 at 66 h [44] was 452 µM and the inhibition at 10 µM [45] was 8%. For the same compound, the IC50 [46] was over 10 µM, the Activity [47] was “Active” and the IC50 [48] was over 10 µM. For the same compound, the permeability [49] was “Impermeable”, the CC50 at 168 h [50] was over 32 µM and the Vdss [51] was 0.6 L/kg.
